Assay results: ChEMBL document CHEMBL1255279, “Selection for high-level telithromycin resistance in Staphylococcus aureus yields mutants resulting from an rplB-to-rplV gene conversion-like event” (2008)
Converted amounts (≈) assume the structure as drawn.

How the values were obtained:
Staphylococcus aureus [1] = assay: Antibacterial activity against Telithromycin resistant Staphylococcus aureus isolate KT04 carrying duplication in the carboxy-terminal region of L22 ribosomal protein; assay type: functional
In short: (§1)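 MICs determined in Luria-Bertani medium at 37°C. Resistant mutants of S. aureus RN4220 came from spreading 0.3 ml of an overnight brain heart infusion broth culture onto Luria-Bertani plates containing 1 μg/ml telithromycin. These plates were incubated at 37°C for 1 week.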

Staphylococcus aureus [2] = assay: Antibacterial activity against Telithromycin resistant Staphylococcus aureus RN4220 carrying rplD and rplV genes; assay type: functional; in short: as §1
Staphylococcus aureus [3] = assay: Antibacterial activity against Telithromycin resistant Staphylococcus aureus isolate KT02 carrying rplB-derived insertion of L22 ribosomal protein
Staphylococcus aureus [4] = assay: Antibacterial activity against Telithromycin resistant Staphylococcus aureus isolate KT11 carrying rplD and rplV mutant genes; assay type: functional; in short: as §1
Staphylococcus aureus [5] = assay: Antibacterial activity against Telithromycin resistant Staphylococcus aureus isolate KT01 carrying rplB-derived insertion of L22 ribosomal protein
Staphylococcus aureus [6] = assay: Antibacterial activity against Telithromycin resistant Staphylococcus aureus isolate KT05 carrying rplD and rplV mutant genes; assay type: functional; in short: as §1
Staphylococcus aureus [7] = assay: Antibacterial activity against Telithromycin resistant Staphylococcus aureus isolate KT09 carrying rplD and rplV mutant genes; assay type: functional; in short: as §1
Staphylococcus aureus [8] = assay: Antibacterial activity against Telithromycin resistant Staphylococcus aureus isolate KT10 carrying rplD and rplV mutant genes; assay type: functional; in short: as §1
Staphylococcus aureus [9] = assay: Antibacterial activity against Telithromycin resistant Staphylococcus aureus isolate KT06 carrying duplication in the carboxy-terminal region of L22 ribosomal protein; assay type: functional; in short: as §1

Structure (SMILES) | MIC (Staphylococcus aureus [1]) [mg/L] | MIC (Staphylococcus aureus [2]) [mg/L] | MIC (Staphylococcus aureus [3]) [mg/L] | MIC (Staphylococcus aureus [4]) [mg/L] | MIC (Staphylococcus aureus [5]) [mg/L] | MIC (Staphylococcus aureus [6]) [mg/L] | MIC (Staphylococcus aureus [7]) [mg/L] | MIC (Staphylococcus aureus [8]) [mg/L] | MIC (Staphylococcus aureus [9]) [mg/L]
CC[C@H]1OC(=O)[C@H](C)[C@@H](O[C@H]2C[C@@](C)(OC)[C@@H](O)[C@H](C)O2)[C@H](C)[C@@H](O[C@@H]2O[C@H](C)C[C@H](N(C)C)[C@H]2O)[C@](C)(O)C[C@@H](C)C(=O)[C@H](C)[C@@H](O)[C@]1(C)O [ERYTHROMYCIN] | 32 (≈ 43.6 µM) | 0.12 (≈ 0.164 µM) | 32 (≈ 43.6 µM) | 16 (≈ 21.8 µM) | 32 (≈ 43.6 µM) | 32 (≈ 43.6 µM) | 8 (≈ 10.9 µM) | 4 (≈ 5.45 µM) | 16 (≈ 21.8 µM)
CC[C@H]1OC(=O)[C@H](C)C(=O)[C@H](C)[C@@H](O[C@@H]2O[C@H](C)C[C@H](N(C)C)[C@H]2O)[C@](C)(OC)C[C@@H](C)C(=O)[C@H](C)[C@H]2N(CCCCn3cnc(-c4cccnc4)c3)C(=O)O[C@]12C [TELITHROMYCIN] | 16 (≈ 19.7 µM) | 0.03 (≈ 0.0369 µM) | 8 (≈ 9.85 µM) | 8 (≈ 9.85 µM) | 16 (≈ 19.7 µM) | 16 (≈ 19.7 µM) | 2 (≈ 2.46 µM) | 4 (≈ 4.93 µM) | 4 (≈ 4.93 µM)
